Reference: ChEMBL document CHEMBL1949557, “Discovery of INCB3284, a Potent, Selective, and Orally Bioavailable hCCR2 Antagonist” (ACS Med Chem Lett, 2011)

Legend:
[1] = target: T1, C-C chemokine receptor type 2 (Homo sapiens, UniProt P41597); assay: Displacement of [125I]MCP1 from CCR2 in human PBMC at 1 uM after 30 mins by gamma counter
Target sequence in this assay (P41597 whole entry, looked up): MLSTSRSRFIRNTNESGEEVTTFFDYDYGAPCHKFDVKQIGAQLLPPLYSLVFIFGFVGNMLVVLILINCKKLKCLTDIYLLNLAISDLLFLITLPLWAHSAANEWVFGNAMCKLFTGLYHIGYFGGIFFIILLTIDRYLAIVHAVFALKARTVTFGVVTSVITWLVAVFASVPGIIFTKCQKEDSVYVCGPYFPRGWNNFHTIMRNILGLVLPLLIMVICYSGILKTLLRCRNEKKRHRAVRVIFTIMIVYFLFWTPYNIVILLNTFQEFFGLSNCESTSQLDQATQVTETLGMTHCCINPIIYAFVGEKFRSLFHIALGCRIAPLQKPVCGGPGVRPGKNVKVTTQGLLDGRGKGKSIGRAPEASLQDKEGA

[2] = target: T1, C-C chemokine receptor type 2; assay: Displacement of [125I]MCP1 from CCR2 in human PBMC after 30 mins by gamma counter
Target sequence in this assay (P41597 whole entry): as the sequence (P41597 whole entry, looked up) above

Mus musculus = assay: Dose normalized AUC in mouse at 10 mg/kg, po; assay type: ADME, organism-based; design: dose 10 mg/kg, route oral; conditions: in vivo
Method in brief: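 Mouse oral PK screen by cassette dosing at 10 mg/kg, three animals per cassette. AUC is dose-normalized.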

[3] = target: C-C chemokine receptor type 2 (Mus musculus, UniProt P51683); assay: Displacement of [125I]MCP1 from mouse CCR2 after 30 mins by gamma counter
Chain of C-C chemokine receptor type 2 (Mus musculus, UniProt P51683) (P51683 whole entry): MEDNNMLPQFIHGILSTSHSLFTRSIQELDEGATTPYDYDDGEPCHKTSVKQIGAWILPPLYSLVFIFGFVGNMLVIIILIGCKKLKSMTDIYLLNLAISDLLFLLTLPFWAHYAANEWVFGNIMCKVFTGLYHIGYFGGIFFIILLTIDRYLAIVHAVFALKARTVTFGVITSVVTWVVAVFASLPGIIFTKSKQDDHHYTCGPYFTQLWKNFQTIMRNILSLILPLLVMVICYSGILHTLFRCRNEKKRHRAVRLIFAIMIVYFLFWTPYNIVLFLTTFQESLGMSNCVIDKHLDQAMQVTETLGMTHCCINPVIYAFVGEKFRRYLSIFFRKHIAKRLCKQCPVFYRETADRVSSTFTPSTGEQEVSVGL

| Compound | inhibition [1] [%] | IC50 [2] [nM] | AUC/dose (Mus musculus) [nM·h] | IC50 [3] [nM] |
| --- | --- | --- | --- | --- |
| O=C(CNC(=O)c1cccc(C(F)(F)F)c1)N[C@@H]1CCN([C@H]2CC[C@](O)(c3cnccn3)CC2)C1 | < 50 |  |  |  |
| Cc1ccc([C@]2(O)CC[C@H](N3CC[C@@H](NC(=O)CNC(=O)c4cccc(C(F)(F)F)c4)C3)CC2)cn1 |  | 2.4 | 127 |  |
| CCOc1ccc([C@]2(O)CC[C@@H](N3CC[C@@H](NC(=O)CNC(=O)c4cccc(C(F)(F)F)c4)C3)CC2)cn1 | < 50 |  |  |  |
| O=C(CNC(=O)c1cccc(C(F)(F)F)c1)N[C@@H]1CCN([C@H]2CC[C@@](O)(c3ccncc3)CC2)C1 |  | 4.3 | 100 |  |
| O=C(CNC(=O)c1cccc(C(F)(F)F)c1)N[C@@H]1CCN([C@H]2CC[C@@](O)(c3cncnc3)CC2)C1 |  | 14 |  |  |
| O=C(CNC(=O)c1cccc(C(F)(F)F)c1)N[C@@H]1CCN([C@H]2CC[C@](O)(c3ccnnc3)CC2)C1 | < 50 |  |  |  |
| Cc1ccc([C@]2(O)CC[C@H](N3CC[C@@H](NC(=O)CNC(=O)c4cccc(C(F)(F)F)c4)C3)CC2)cc1 |  | 1 |  | 18 |
| O=C(CNC(=O)c1cccc(C(F)(F)F)c1)N[C@@H]1CCN([C@H]2CC[C@@](O)(c3ccnnc3)CC2)C1 |  | 4.9 | 80 |  |
| O=C(CNC(=O)c1cccc(C(F)(F)F)c1)N[C@@H]1CCN([C@H]2CC[C@](O)(c3cccnc3)CC2)C1 | < 50 |  |  |  |
| Cc1ccc([C@]2(O)CC[C@@H](N3CC[C@@H](NC(=O)CNC(=O)c4cccc(C(F)(F)F)c4)C3)CC2)cn1 | < 50 |  |  |  |
| COc1ccc([C@]2(O)CC[C@@H](N3CC[C@@H](NC(=O)CNC(=O)c4cccc(C(F)(F)F)c4)C3)CC2)cn1 | < 50 |  |  |  |
| O=C(CNC(=O)c1cccc(C(F)(F)F)c1)N[C@@H]1CCN([C@H]2CC[C@@](O)(c3ccccn3)CC2)C1 |  | 3.2 | 2812 |  |
| O=C(CNC(=O)c1cccc(C(F)(F)F)c1)N[C@@H]1CCN([C@H]2CC[C@](O)(c3ccncc3)CC2)C1 (mixture of isomers) | < 50 |  |  |  |
| Cc1ccc([C@]2(O)CC[C@H](N3CC[C@H](NC(=O)CNC(=O)c4cccc(C(F)(F)F)c4)C3)CC2)cc1 |  | > 1000 |  |  |
| O=C(CNC(=O)c1cccc(C(F)(F)F)c1)N[C@@H]1CCN([C@H]2CC[C@](O)(c3ncccn3)CC2)C1 | < 50 |  |  |  |
| O=C(CNC(=O)c1cccc(C(F)(F)F)c1)N[C@@H]1CCN([C@H]2CC[C@@](O)(c3ccncn3)CC2)C1 |  | 7.8 | 930 |  |
| O=C(CNC(=O)c1cccc(C(F)(F)F)c1)N[C@@H]1CCN([C@H]2CC[C@](O)(c3cncnc3)CC2)C1 | < 50 |  |  |  |
| O=C(CNC(=O)c1cccc(C(F)(F)F)c1)N[C@@H]1CCN([C@H]2CC[C@](O)(c3ccncn3)CC2)C1 | < 50 |  |  |  |
| O=C(CNC(=O)c1cccc(C(F)(F)F)c1)N[C@@H]1CCN([C@H]2CC[C@](O)(c3cccnn3)CC2)C1 | < 50 |  |  |  |
| O=C(CNC(=O)c1cccc(C(F)(F)F)c1)N[C@@H]1CCN([C@H]2CC[C@@](O)(c3cccnn3)CC2)C1 |  | 7.3 | 155 |  |
| O=C(CNC(=O)c1cccc(C(F)(F)F)c1)N[C@@H]1CCN([C@H]2CC[C@@](O)(c3cccnc3)CC2)C1 |  | 2.6 | 50 |  |
| O=C(CNC(=O)c1cccc(C(F)(F)F)c1)N[C@@H]1CCN([C@H]2CC[C@@](O)(c3ncccn3)CC2)C1 |  | 10.3 | 1442 |  |
| O=C(CNC(=O)c1cccc(C(F)(F)F)c1)N[C@@H]1CCN([C@H]2CC[C@](O)(c3ccccn3)CC2)C1 | < 50 |  |  |  |
| O=C(CNC(=O)c1cccc(C(F)(F)F)c1)N[C@@H]1CCN([C@H]2CC[C@@](O)(c3cnccn3)CC2)C1 |  | 10.9 | 1550 |  |
| CCOc1ccc([C@]2(O)CC[C@H](N3CC[C@@H](NC(=O)CNC(=O)c4cccc(C(F)(F)F)c4)C3)CC2)cn1 |  | 3.2 | 287 |  |
